# EP2 antag = EP2 receptor (human) inhibition | AID 1422 | P43116 | C6 glioma cells expressing human EP2, cAMP TR-FRET; cells stimulated with saturating PGE2 | 0.52% of 260,000 active | inhibition, % at 25 µM;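 active = percent inhibition above 40 after rounding to a whole number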;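 note: rat C6 glioma host cells with rolipram phosphodiesterase inhibitor present; the protocol text gives 20 µM as final concentration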
# NPY Y1 blocker = blocks the human neuropeptide Y Y1 receptor | 1% of 200,000 active | HEK293-CNG Y1 cells, membrane potential fluorescence; NPY at EC95, then isoproterenol | AID 1040 | inhibition, % at 3.6 µM | P25929;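 active = inhibition above the campaign mean inhibition of all tested compounds plus 3 SD, cut at about 20% in these data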;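 note: 0% = DMSO wells given NPY plus isoproterenol and 100% = isoproterenol alone without NPY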
# Target sequence (P25929 whole entry, looked up): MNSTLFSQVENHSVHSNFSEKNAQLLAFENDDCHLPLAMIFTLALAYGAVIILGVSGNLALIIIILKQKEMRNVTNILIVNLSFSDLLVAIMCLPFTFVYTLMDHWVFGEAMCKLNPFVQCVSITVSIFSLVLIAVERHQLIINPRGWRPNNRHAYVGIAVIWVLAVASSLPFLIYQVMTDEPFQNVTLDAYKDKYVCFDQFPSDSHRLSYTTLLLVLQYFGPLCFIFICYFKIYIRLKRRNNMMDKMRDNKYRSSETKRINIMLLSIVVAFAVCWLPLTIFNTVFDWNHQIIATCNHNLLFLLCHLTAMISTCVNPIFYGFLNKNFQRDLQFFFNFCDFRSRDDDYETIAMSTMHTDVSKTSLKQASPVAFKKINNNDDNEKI
#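 Material: HEK293 cells with Y1 receptor plus CNG channel; times: compound incubation 1 h at room temperature, readout 45 min post-stimulation; signal: fluorescence, membrane potential probe; read-out basis: fluorescence ratio normalized to % inhibition between controls; benchmarks: full-block control isoproterenol-only wells, zero-block control NPY plus isoproterenol wells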
# NPY-Y2 antag = antagonists of human neuropeptide Y receptor Y2; P49146; NPY-Y2 expressing cells, antagonist mode; inhibition, % at 2.7 µM; 0.99% of 140,000 active; AID 793;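 note: 0% = vehicle with agonist challenge and 100% = reference antagonist with challenge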
# NPY-Y1 PAM-ag = human NPY-Y1 potentiation or agonism, primary screen; 0.37% of 220,000 active; P25929; activation, % at 3.6 µM; NPY-Y1 expressing cells, potentiator/agonist activation; in the data active = activation above about 33%, passing the limit was not always enough;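 note: cells stimulated with NPY at EC10 then isoproterenol at EC100; 0% = low agonist plus stimulus and 100% = saturating agonist plus stimulus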
# EP2 modulator = modulators of human EP2 prostaglandin E2 receptor. P43116. EP2-expressing cells, cAMP HTRF FRET, PGE2 co-stimulation. induction, % at 25 µM. 0.83% of 260,000 active;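 active = compounds whose cAMP rise, as percent of the full-agonist control response, exceeds 60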;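 note: rat C6 glioma line stably carrying human EP2 under a CMV promoter; the protocol text gives 20 µM as final concentration; 100% = response of wells given 1 µM PGE2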
# NPY-Y2 PAM-ag = human NPY-Y2 potentiation or agonism, primary screen. P49146. cells expressing NPY-Y2, potentiator/agonist read-out. activation, % at 3.6 µM. 0.45% of 220,000 active. AID 1359; in the data active = activation above about 27%;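 note: cells stimulated with NPY near EC25 plus isoproterenol at EC100; 0% = vehicle plus submaximal agonist and 100% = vehicle plus saturating agonist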
# NPY-Y1 ant conf = confirmation of human neuropeptide Y receptor Y1 antagonists. HEK293-CNG NPY-Y1, membrane potential fluorescence, cAMP; NPY challenge against isoproterenol-raised cAMP. shares compounds with NPY Y1 blocker. inhibition, % at 3.6 µM. 21% of 1,200 active; in the data active = inhibition above about 20%;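 note: 0% = vehicle with agonist plus stimulus and 100% = stimulus alone without agonist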
# NPY-Y2 antag ct = counter-screen for NPY-Y1 antagonists: human NPY-Y2 antagonism; HEK293 NPY-Y2 CNG membrane potential fluorescence; cells given NPY, then isoproterenol; 28% of 1,200 active; shares compounds with NPY Y1 blocker; inhibition, % at 3.6 µM;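 note: 0% = DMSO with agonist challenge and 100% = reference antagonist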
# An asterisk follows results filed as active; / = not tested or not shown. The list is not random: actives were taken first. Their share in the collection is about 2.8%. Cut-off read from the data, not from the text of the source, unless noted: active = inhibition above about 17%; inactive = the rest.
SMILES,EP2 antag,NPY Y1 blocker,NPY-Y2 antag,NPY-Y1 PAM-ag,EP2 modulator,NPY-Y2 PAM-ag,NPY-Y1 ant conf,NPY-Y2 antag ct
Cc1ccc(OCc2nnc(SCC(=O)c3ccccc3)n2-c2ccccc2)cc1,1,-2,5,-33,32,-9,/,/
Nc1ncnc2c1ncn2C1CCCO1 (configuration not stated),24,/,/,/,-48,/,/,/
Fc1ccc(N=c2ssnc2Cl)c(F)c1,5,13,/,-20,-97,7,/,/
Cc1cc(N2CCN(c3cccc(C)c3C)CC2)nc(-c2ccccc2)n1,10,21*,14,-23,26,-34,22*,17*
CCCCC12CN3CC(C)(CN(C1)C31C(=O)N(C)c3ccc(C)cc31)C2=O (configuration not stated),6,21*,3,-7,16,11,2,8
Fc1ccc(Nc2c3c(nc4ccccc24)CCC3)cc1,6,23*,/,-26,-39,-26,18,14
O=[N+]([O-])c1cccc(-c2noc(COc3ccccc3)n2)c1,7,25*,/,-18,-1,-2,4,6
O=S(=O)(Nc1ccc(Cl)cc1)c1ccc(NS(=O)(=O)c2cccs2)cc1,10,/,/,/,-15,/,/,/
COc1cc(CNc2ccccc2Oc2cc(=O)n(C)c(=O)n2C)cc(OC)c1OC,14,36*,13,-12,-4,-36,17,8
COc1ccc(NS(=O)(=O)c2cn(C)nc2C)cc1NC(=O)CN1CCCC1,5,/,/,/,-12,/,/,/
COC(=O)c1ccc(CSc2nc3c(cnn3-c3ccc(C)cc3)c(=O)[nH]2)o1,9,27*,10,-29,53,-2,3,10
CCCC(c1nnnn1Cc1cccs1)N1CCN(C2CCCC2)CC1 (configuration not stated),8,25*,15,-8,3,3,5,3
O=C(Cn1nc2c3ccccc3nc(C3CC3)n2c1=O)NCc1ccc(F)cc1,/,/,/,/,27,/,/,/
COc1ccc2cc(C(c3nnnn3Cc3ccccc3)N3CCCCC3)c(=O)[nH]c2c1 (configuration not stated),17,/,/,/,-23,/,/,/
COc1ccc(C2(C(=O)NC(C)C)CCCC2)cc1OC,12,-2,2,-22,-5,-11,/,/
CCOC(=O)c1cnn(-c2nc(-c3ccccc3)cs2)c1C(F)(F)F,5,20*,4,-21,25,-7,7,9
CC1CCCC(C)N1C(=O)CN1CCC(n2cnc3cccnc32)CC1 (configuration not stated),/,/,/,/,7,/,/,/
COC(=O)c1c(NC(=O)C2CC2)sc(C(=O)Nc2ccc(C)c(Cl)c2)c1C,5,/,/,/,-14,/,/,/
CC(C)(C)n1nnnc1C(c1cccs1)N(Cc1ccccc1)Cc1cccs1 (configuration not stated),12,/,/,/,7,/,/,/
CC(=O)Nc1ccc(NC(=O)CN2CCC(O)(c3ccccn3)CC2)cc1,/,/,/,/,-9,/,/,/
Oc1ccccc1CNCCCNCc1ccccc1O,3,30*,10,-70,-33,-16,12,17
Cc1ccc(C2(O)CCN(CC(O)c3ccc4c(c3)OCCO4)CC2)cc1 (configuration not stated),1,/,/,/,-9,/,/,/
CCOc1cccc(NC(=O)c2cnccn2)c1,15,/,/,/,-44,/,/,/
Cc1cc(-c2ccc(Br)s2)nc(-n2cccc2)n1,23,2,/,9,49,-5,/,/
Cc1cc2cc(C)c(NCCNC(=O)c3ccccc3F)nc2cc1C,7,32*,/,-60,-3,-65,20,29*
SMILES,EP2 antag,NPY Y1 blocker,NPY-Y2 antag,NPY-Y1 PAM-ag,EP2 modulator,NPY-Y2 PAM-ag,NPY-Y1 ant conf,NPY-Y2 antag ct
O=C(NCc1ccco1)c1cc2nc(-c3ccc4c(c3)OCO4)cc(C(F)(F)F)n2n1,4,0,8,-36,-28,-11,/,/
COc1ccc(C(CC(=O)O)NC(=O)c2sc3ccccc3c2Cl)cc1 (configuration not stated),10,22*,11,-72,8,-16,12,12
CCOC(=O)C1(CCCc2ccccc2)CCN(C2CCSCC2)CC1,2,52*,/,-10,-45,-10,29*,15
CC(C)(C)NC(=O)CSc1nnnn1-c1ccc2c(c1)OCCO2,14,/,/,/,-73,/,/,/
Cc1ccsc1C(=O)C1CCCN(Cc2cc(F)ccc2-n2cccn2)C1 (configuration not stated),4,30*,/,-22,40,-34,8,12
CCOc1ccccc1CN1CCC(CO)(CCOc2ccccc2)CC1,10,31*,/,-49,-40,-32,14,17
COc1ccc(NS(=O)(=O)c2c(C)cc(C)cc2C)cc1,9,3,3,-8,-40,11,/,/
CCOc1ccc2c(c1)C(=O)c1cc(OCC(=O)O)ccc1-2,15,/,/,-3,2,3,/,/
Cc1ccc(-c2csc(Nc3ccccc3)[n+]2CCc2ccccc2)cc1,4,22*,/,-21,25,-3,6,18*
CC(C)(C)NC(=O)Cn1ncc2cccn2c1=O,8,/,/,/,8,/,/,/
COc1ccc(/C(O)=C2/C(=O)C(=O)NC2c2ccc(C(C)C)cc2)cc1OC (configuration not stated),17,/,/,/,3,/,/,/
CSc1cccc(NC(=O)CN(c2ccccc2)S(=O)(=O)N(C)C)c1,5,20*,13,44,3,-17,4,4
Cn1ccnc1C1CCCCN1Cc1nc(-c2ccc(Cl)cc2)no1 (configuration not stated),2,43*,/,-15,-53,-26,13,9
O=C(COc1ccc2ccccc2c1)NCCc1ccc2c(c1)OCCO2,18,25*,16,-52,-67,-10,17,11
CN(C)CCC1Sc2ccccc2Oc2ccccc21 (configuration not stated),11,27*,6,-41,-5,-18,4,5
COc1ccc(C2(NCc3ccc(OC)c(Cn4cccn4)c3)CC2)cc1,4,/,/,/,6,/,/,/
COc1cccc(C(C(=O)NC2CCCC2)N(CC2CCCO2)C(=O)Cc2cccs2)c1 (configuration not stated),1,26*,/,12,22,-10,8,8
Nc1ncccc1OCc1cccc(C(F)(F)F)c1,3,-3,/,4,-30,6,/,/
c1ccc(-c2ccccc2OCCCCN2CCCCCC2)cc1,3,24*,/,-14,-32,-13,9,11
CCOC(=O)C1CCN(C(=O)CN(c2ccc(Cl)cc2)S(C)(=O)=O)CC1,14,/,/,/,-1,/,/,/
CCc1nc(N[C@@H](CC(C)C)C(=O)O)c2oc3ccccc3c2n1,8,26*,14,-20,3,-20,14,23*
Cc1ccc(-n2cc(CN3CCN(Cc4nccn4C)CC3)c(-c3ccc(F)cc3)n2)cc1,7,31*,/,-29,-5,-26,16,19*

# From PubChem
